Experiment [1] deals with T1, Transient receptor potential cation channel subfamily A member 1 (Rattus norvegicus, UniProt Q6RI86). Kind of experiment: Agonist activity at rat TRPA1 receptor expressed in HEK293 cells assessed as increase in intracellular Ca2+ concentration by spectrofluorimetric analysis. In kind it is cell-based. In short, it runs like this:
(§1)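 HEK293 cells stably transfected with human TRPV1 or rat TRPA1 cDNA (pcDNA3, G-418 selection) were loaded 1 h at room temperature with Fluo-4-AM, washed and suspended in Tyrode's buffer pH 7.4. [Ca²⁺]i was read by stirred-cuvette spectrofluorimetry before and after adding test compound at various concentrations. Signal from untransfected cells was subtracted. Efficacy was taken as percent of ionomycin (4 µM) for TRPV1 and percent of allyl isothiocyanate (100 µM) for TRPA1; EC50 was also derived.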

Experiment [2] deals with Transient receptor potential cation channel subfamily A member 1 (Rattus norvegicus) (UniProt Q6RI86). Kind of experiment: Agonist activity at rat TRPA1 receptor expressed in HEK293 cells assessed as increase in intracellular Ca2+ concentration by spectrofluorimetric analysis relative to allyl isothiocyanate. In kind it is cell-based. In short, it runs like this:
as §1

Experiment [3] addresses T2, Fatty-acid amide hydrolase 1 (Rattus norvegicus, UniProt P97612).
T2 sequence (P97612 whole entry): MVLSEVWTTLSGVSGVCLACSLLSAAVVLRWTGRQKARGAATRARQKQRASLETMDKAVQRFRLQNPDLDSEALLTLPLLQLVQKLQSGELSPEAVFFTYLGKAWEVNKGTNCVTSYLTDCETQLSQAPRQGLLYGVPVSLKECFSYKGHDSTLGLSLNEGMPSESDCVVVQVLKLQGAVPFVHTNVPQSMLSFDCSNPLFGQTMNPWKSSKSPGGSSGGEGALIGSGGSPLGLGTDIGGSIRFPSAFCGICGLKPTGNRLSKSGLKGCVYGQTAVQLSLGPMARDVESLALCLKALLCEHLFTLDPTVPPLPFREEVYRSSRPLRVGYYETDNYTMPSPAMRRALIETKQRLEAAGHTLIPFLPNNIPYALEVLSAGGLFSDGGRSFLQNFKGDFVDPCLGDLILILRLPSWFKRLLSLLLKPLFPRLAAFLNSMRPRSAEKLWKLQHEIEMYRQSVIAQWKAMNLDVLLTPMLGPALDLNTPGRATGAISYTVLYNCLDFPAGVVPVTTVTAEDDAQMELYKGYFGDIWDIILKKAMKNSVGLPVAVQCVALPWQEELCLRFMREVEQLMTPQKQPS
Kind of experiment: Inhibition of FAAH in rat brain membranes assessed as [14C]AEA hydrolysis to [14C]Ethanolamine after 30 mins by scintillation counting analysis. The format is cell membranes. The procedure, abridged:
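Rat brain membranes were incubated with [¹⁴C]AEA in 50 mM Tris-HCl pH 9 for 30 min at 37 °C. Released [¹⁴C]ethanolamine in the aqueous phase was counted by scintillation after CHCl₃/CH₃OH 2/1 extraction. IC50 was the concentration giving 50% inhibition.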

The target in experiment [4] is T3, Transient receptor potential cation channel subfamily V member 1 (Homo sapiens, UniProt Q8NER1). Description: Agonist activity at human TRPV1 receptor expressed in HEK293 cells assessed as increase in intracellular Ca2+ concentration by spectrofluorimetric analysis relative to ionomycin. The format is cell-based. The procedure, abridged: as §1
The target of experiment [5] is T1, Transient receptor potential cation channel subfamily A member 1. Kind of experiment: Antagonist activity at rat TRPA1 receptor expressed in HEK293 cells assessed as inhibition of allyl isothiocyanate-induced intracellular Ca2+ elevation incubated for 5 mins prior to allyl isothiocyanate-stimulation by spectrofluorimetric analysis. In kind it is cell-based. The procedure, abridged: (§2)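 Fluo-4-loaded HEK293 cells stably expressing human TRPV1 or rat TRPA1, in Tyrode's buffer pH 7.4, received test compound in the cuvette 5 min before agonist: capsaicin 0.1 µM for TRPV1, AITC 100 µM for TRPA1. The [Ca²⁺]i rise with agonist alone was set to 100%. IC50 came from a variable-slope sigmoidal fit. Untransfected-cell signal was subtracted.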

The next experiment concerns the target T4, Monoglyceride lipase (Homo sapiens, UniProt Q99685).
T4 sequence (Q99685 whole entry): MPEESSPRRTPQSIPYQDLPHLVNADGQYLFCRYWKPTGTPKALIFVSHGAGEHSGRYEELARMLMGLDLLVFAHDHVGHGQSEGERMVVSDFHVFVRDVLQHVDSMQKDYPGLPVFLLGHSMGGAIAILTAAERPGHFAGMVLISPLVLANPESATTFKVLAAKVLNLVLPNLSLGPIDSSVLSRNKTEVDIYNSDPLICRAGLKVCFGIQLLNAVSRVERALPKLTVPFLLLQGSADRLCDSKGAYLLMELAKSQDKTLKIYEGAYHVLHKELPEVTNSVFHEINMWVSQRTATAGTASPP
Description: Inhibition of MAGL (unknown origin) expressed in African green monkey COS7 cell cytosolic fraction assessed as [3H]2-AG hydrolysis to [3H]arachidonic acid after 20 mins by beta counting analysis. Details: species or system COS-7.

In experiment [6] the target is T3, Transient receptor potential cation channel subfamily V member 1. Description: Antagonist activity at human TRPV1 receptor expressed in HEK293 cells assessed as inhibition of capsaicin-induced intracellular Ca2+ elevation incubated for 5 mins prior to capsaicin-stimulation by spectrofluorimetric analysis. The format is cell-based. The procedure, abridged: as §2

The target is the same in experiment [7]. Kind of experiment: Agonist activity at human TRPV1 receptor expressed in HEK293 cells assessed as increase in intracellular Ca2+ concentration by spectrofluorimetric analysis. The format is cell-based. The procedure, abridged:
as §1

Each structure is given as a SMILES string. Some results are limits rather than exact numbers.

T3 sequence (Q8NER1 whole entry): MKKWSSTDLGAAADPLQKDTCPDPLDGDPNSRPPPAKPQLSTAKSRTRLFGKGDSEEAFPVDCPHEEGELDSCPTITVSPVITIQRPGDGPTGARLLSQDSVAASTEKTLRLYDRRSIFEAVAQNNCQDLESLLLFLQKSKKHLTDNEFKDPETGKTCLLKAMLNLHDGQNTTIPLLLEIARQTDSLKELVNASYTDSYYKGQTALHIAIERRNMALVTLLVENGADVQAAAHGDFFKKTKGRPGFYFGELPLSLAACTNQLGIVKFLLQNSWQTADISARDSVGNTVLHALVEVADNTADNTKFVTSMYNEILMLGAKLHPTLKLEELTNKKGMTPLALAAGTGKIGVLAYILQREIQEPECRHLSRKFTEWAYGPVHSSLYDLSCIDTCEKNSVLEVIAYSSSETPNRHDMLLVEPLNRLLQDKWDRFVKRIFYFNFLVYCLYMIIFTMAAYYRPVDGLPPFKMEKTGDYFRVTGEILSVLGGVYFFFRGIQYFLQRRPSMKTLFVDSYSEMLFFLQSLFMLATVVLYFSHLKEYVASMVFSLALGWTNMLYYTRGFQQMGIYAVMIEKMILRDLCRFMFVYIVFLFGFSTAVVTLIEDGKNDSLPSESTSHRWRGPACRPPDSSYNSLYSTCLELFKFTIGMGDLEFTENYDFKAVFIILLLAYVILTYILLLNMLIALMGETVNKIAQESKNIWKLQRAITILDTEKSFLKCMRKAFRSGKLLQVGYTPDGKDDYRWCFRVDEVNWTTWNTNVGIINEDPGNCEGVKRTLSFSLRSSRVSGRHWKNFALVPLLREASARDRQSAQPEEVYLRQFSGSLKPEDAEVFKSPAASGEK
T1 sequence (Q6RI86 whole entry): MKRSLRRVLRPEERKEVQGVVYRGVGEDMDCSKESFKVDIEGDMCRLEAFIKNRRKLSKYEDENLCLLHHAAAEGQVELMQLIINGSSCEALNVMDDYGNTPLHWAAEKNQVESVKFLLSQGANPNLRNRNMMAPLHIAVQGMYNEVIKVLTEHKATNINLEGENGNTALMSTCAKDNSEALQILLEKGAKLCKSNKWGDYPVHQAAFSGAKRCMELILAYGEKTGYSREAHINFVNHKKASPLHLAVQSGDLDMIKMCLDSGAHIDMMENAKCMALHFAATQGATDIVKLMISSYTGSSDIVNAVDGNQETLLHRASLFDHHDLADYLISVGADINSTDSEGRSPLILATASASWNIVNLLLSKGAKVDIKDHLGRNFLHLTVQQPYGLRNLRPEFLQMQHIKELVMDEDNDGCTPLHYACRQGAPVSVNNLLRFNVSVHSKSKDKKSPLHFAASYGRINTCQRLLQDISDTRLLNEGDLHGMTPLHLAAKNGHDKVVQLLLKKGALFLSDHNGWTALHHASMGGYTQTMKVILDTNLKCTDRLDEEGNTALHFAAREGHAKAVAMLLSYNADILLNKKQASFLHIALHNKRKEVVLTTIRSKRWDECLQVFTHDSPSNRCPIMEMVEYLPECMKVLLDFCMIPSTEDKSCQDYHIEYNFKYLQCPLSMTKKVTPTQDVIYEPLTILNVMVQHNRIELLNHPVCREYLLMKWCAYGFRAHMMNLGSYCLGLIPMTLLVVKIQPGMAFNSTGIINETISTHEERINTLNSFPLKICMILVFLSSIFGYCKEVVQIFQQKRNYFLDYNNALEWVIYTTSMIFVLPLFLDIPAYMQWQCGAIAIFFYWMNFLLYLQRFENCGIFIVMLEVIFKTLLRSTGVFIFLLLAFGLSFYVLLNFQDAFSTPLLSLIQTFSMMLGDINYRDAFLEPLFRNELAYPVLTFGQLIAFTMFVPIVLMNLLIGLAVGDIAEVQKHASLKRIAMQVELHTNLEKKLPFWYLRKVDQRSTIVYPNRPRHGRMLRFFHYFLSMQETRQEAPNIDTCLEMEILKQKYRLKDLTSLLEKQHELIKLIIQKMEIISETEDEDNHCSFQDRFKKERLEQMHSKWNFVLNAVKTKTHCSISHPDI
Transient receptor potential cation channel subfamily A member 1 (Rattus norvegicus), sequence (Q6RI86 whole entry): as above

`CN(C)C(=O)n1nnnc1Cc1ccc(-c2ccc(CO)cc2)cc1`: the EC50 in experiment [1] came out at 24.2 µM. Besides, the Efficacy in experiment [2] is 58.7%; in experiment [4], below 10%. Moreover, the IC50 in experiment [3] was 0.0374 µM; in experiment [5], 52.6 µM; on Monoglyceride lipase, above 1 µM; in experiment [6] it was above 100 µM.
With `CN(CCCCc1ccccc1)C(=O)n1nnc(Cc2ccc(-c3ccccc3)cc2)n1`, the Efficacy in experiment [2] was below 10%; in experiment [4], 15.9%. The values for the IC50 in experiment [3], in experiment [5] and in experiment [6] were 0.0116 µM, 92.1 µM and 47.6 µM, respectively. For the same molecule, in experiment [7], the EC50 was found to be 1.7 µM.
Turning to `O=C(N1CCCCC1)n1nnc(Cc2ccc(-c3ccccc3)cc2)n1`, the half-maximal effective concentration (EC50) in experiment [1] was 3.7 µM; in experiment [7], 1.8 µM. For the same molecule, the Efficacy came to 130% in experiment [2] and 66.7% in experiment [4]. Also, the results for the IC50 in experiment [3], in experiment [5] and in experiment [6] were 0.0681 µM, 21.5 µM and 7.4 µM, respectively.
Regarding `CN(C)C(=O)n1nnc(Cc2ccc(-c3ccc(O)cc3)cc2)n1`, the EC50 in experiment [1] worked out at 14.6 µM. Also, the Efficacy is 109% in experiment [2] and below 10% in experiment [4]. In addition, the results for the IC50 in experiment [3], in experiment [5] and in experiment [6] were 0.0054 µM, 30.2 µM and above 100 µM, respectively.
On to `CN(C)C(=O)n1nnc(Cc2ccc(-c3ccccc3)cc2)n1`, for which the results for the EC50 in experiment [1] and in experiment [7] were 20.1 µM and 5 µM, respectively. In addition, the Efficacy in experiment [2] came to 186%; in experiment [4], 14.5%. The IC50 in experiment [5] came to 11.2 µM; in experiment [6], 31.3 µM.
With `Cc1ccc(-c2ccc(Cc3nnn(C(=O)N(C)C)n3)cc2)cc1`, the results for the EC50 in experiment [1] and in experiment [7] were 10.3 µM and 4.8 µM, respectively. The results for the Efficacy in experiment [2] and in experiment [4] were 275% and 33.3%, respectively. In addition, the IC50 was 0.0462 µM in experiment [3], 10.5 µM in experiment [5] and 20.6 µM in experiment [6].
Consider `CN(C)C(=O)n1nnnc1Cc1ccc(-c2ccccc2O)cc1`, for which the EC50 in experiment [1] turned out to be 59.7 µM. Moreover, the Efficacy is 228% in experiment [2] and below 10% in experiment [4]. Besides, the IC50 in experiment [3] is 0.0156 µM; in experiment [5], above 100 µM; at Monoglyceride lipase it was above 1 µM; in experiment [6] it was above 100 µM.
For `Cc1ccccc1-c1ccc(Cc2nnnn2C(=O)N(C)C)cc1`, the EC50 in experiment [1] was 48.7 µM. Also, the Efficacy was 349% in experiment [2] and below 10% in experiment [4]. The IC50 was 0.0355 µM in experiment [3], 45.2 µM in experiment [5], above 1 µM on Monoglyceride lipase and above 100 µM in experiment [6].
For the molecule `COC(=O)c1cccc(-c2ccc(Cc3nnnn3C(=O)N(C)C)cc2)c1`, the Efficacy in experiment [2] and in experiment [4] was below 10% in each case. The half-inhibitory concentration (IC50) in experiment [3] is 0.0121 µM; in experiment [5], 99.8 µM; on Monoglyceride lipase it was above 1 µM; in experiment [6], above 100 µM.
As to `CN(C)C(=O)n1nnc(Cc2ccc(-c3cccc(C(N)=O)c3)cc2)n1`, the Efficacy in experiment [2] and in experiment [4] was below 10% throughout. The results for the IC50 in experiment [3], in experiment [5] and in experiment [6] were 0.0071 µM, 83.1 µM and 91.8 µM, respectively.
Regarding `CN(C)C(=O)n1nnnc1Cc1ccc(-c2cccc(O)c2)cc1`, the figures for the EC50 in experiment [1] and in experiment [7] were 26.8 µM and 25 µM, respectively. For the same molecule, the Efficacy in experiment [2] was 35.7%; in experiment [4] it was 20%. Besides, the IC50 is 0.003 µM in experiment [3], above 100 µM in experiment [5] and 67.4 µM in experiment [6].
In the case of `CN(C)C(=O)n1nnnc1Cc1ccc(-c2cccc(CO)c2)cc1`, the Efficacy in experiment [2] and in experiment [4] was below 10% in each case. For the same molecule, the values for the IC50 in experiment [3], in experiment [5] and in experiment [6] were 0.0106 µM, above 100 µM and above 100 µM, respectively.
For the molecule `CN(C)C(=O)n1nnnc1Cc1ccc(-c2ccc(O)cc2)cc1`, in experiment [1], the EC50 was found to be 21.7 µM. Also, the Efficacy in experiment [2] was 40.5%; in experiment [4], below 10%. Besides, the IC50 is 0.0167 µM in experiment [3], above 100 µM in experiment [5], above 1 µM at Monoglyceride lipase and above 100 µM in experiment [6].
For the molecule `CN(C)C(=O)n1nnc(Cc2ccc(-c3ccc(CO)cc3)cc2)n1`, the EC50 in experiment [1] turned out to be 24.4 µM. The Efficacy in experiment [2] is 67.3%; in experiment [4] it was below 10%. Also, the IC50 in experiment [3] was 0.0075 µM; in experiment [5], 70.6 µM; in experiment [6], above 100 µM.
As for `CC(=O)c1cccc(-c2ccc(Cc3nnn(C(=O)N(C)C)n3)cc2)c1`, the Efficacy in experiment [2] and in experiment [4] was below 10% each time. For the same molecule, the IC50 is 0.0342 µM in experiment [3], 97.2 µM in experiment [5] and above 100 µM in experiment [6].
`CN(Cc1ccc2ccccc2c1)C(=O)n1nnc(Cc2ccc(-c3ccccc3)cc2)n1`: the results for the Efficacy in experiment [2] and in experiment [4] were below 10% and 36.1%, respectively. Moreover, the 50% inhibitory concentration (IC50) is 0.0169 µM in experiment [3], 24.3 µM in experiment [5] and 4.5 µM in experiment [6]. Further, the EC50 in experiment [7] amounted to 11.9 µM.
Take `Cc1ccccc1-c1ccc(Cc2nnn(C(=O)N(C)C)n2)cc1`: the EC50 in experiment [1] came out at 15.9 µM. Also, the Efficacy in experiment [2] was 202%; in experiment [4], below 10%. The IC50 is 0.0517 µM in experiment [3], 18.9 µM in experiment [5] and above 100 µM in experiment [6].
Take `CC(=O)c1cccc(-c2ccc(Cc3nnnn3C(=O)N(C)C)cc2)c1`: the Efficacy in experiment [2] and in experiment [4] was below 10% in each case. Moreover, the IC50 in experiment [3] is 0.0147 µM; in experiment [5], above 100 µM; at Monoglyceride lipase, above 1 µM; in experiment [6], above 100 µM.
`CN(C)C(=O)n1nnc(Cc2ccc(-c3cccc(CO)c3)cc2)n1`: the Efficacy in experiment [2] and in experiment [4] was below 10% throughout. In addition, the IC50 is 0.0107 µM in experiment [3], above 100 µM in experiment [5] and above 100 µM in experiment [6].
For `CN(C)C(=O)n1nnnc1Cc1ccc(-c2ccccc2)cc1`, in experiment [1], the EC50 stood at 26.9 µM. Further, the Efficacy is 101% in experiment [2] and below 10% in experiment [4]. In addition, the IC50 is 49.4 µM in experiment [5] and above 100 µM in experiment [6].
Take `COC(=O)c1cccc(-c2ccc(Cc3nnn(C(=O)N(C)C)n3)cc2)c1`: the Efficacy in experiment [2] and in experiment [4] was below 10% each time. Further, the results for the IC50 in experiment [3], in experiment [5] and in experiment [6] were 0.0123 µM, 91.2 µM and above 100 µM, respectively.
For `Cc1cccc(-c2ccc(Cc3nnn(C(=O)N(C)C)n3)cc2)c1`, in experiment [1], the EC50 came to 15 µM. Besides, the Efficacy was 187% in experiment [2] and below 10% in experiment [4]. Besides, the IC50 in experiment [3] was 0.0485 µM; in experiment [5], 17.8 µM; in experiment [6], 78.9 µM.
With `CN(C)C(=O)n1nnc(Cc2ccc(-c3ccccc3O)cc2)n1`, the 50% effective concentration (EC50) in experiment [1] is 53.3 µM. Also, the Efficacy in experiment [2] is 445%; in experiment [4], below 10%. The IC50 was 0.0402 µM in experiment [3], 28 µM in experiment [5] and above 100 µM in experiment [6].

Values taken from ChEMBL document CHEMBL2375292, “Biaryl tetrazolyl ureas as inhibitors of endocannabinoid metabolism: modulation at the N-portion and distal phenyl ring” (Eur J Med Chem, 2013).
